Assay outcomes deposited in PubChem BioAssay by several laboratories.
An excerpt weighted towards active compounds, which were near 1.5% of everything screened.
m5-HT2A agonist – mouse Htr2a agonists via beta-arrestin recruitment, primary screen, cell-based, luminescence | 5-hydroxytryptamine receptor 2A (Mus musculus), P35363 | CHO-K1 mHTR2A beta-arrestin complementation; percent of 30 µM serotonin response | activation, % at 7.6 µM | 360,000 tested, 0.66% active;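 active means activation above a run cutoff, the mean activation of all tested compounds plus 3 SD, cut at about 14% in these data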
Target sequence (P35363 whole entry, looked up): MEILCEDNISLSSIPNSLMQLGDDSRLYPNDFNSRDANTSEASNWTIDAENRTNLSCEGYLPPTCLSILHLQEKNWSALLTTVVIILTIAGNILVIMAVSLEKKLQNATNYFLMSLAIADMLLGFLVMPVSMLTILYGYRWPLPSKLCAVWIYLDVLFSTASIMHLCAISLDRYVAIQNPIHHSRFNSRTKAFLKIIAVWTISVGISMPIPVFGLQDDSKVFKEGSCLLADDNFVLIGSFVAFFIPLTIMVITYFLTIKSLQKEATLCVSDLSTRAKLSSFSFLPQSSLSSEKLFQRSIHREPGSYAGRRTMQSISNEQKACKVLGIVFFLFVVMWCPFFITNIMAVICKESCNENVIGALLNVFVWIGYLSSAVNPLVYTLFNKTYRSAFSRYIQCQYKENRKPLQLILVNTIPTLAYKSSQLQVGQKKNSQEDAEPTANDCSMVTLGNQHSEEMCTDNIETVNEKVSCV
NTR1 agonist – agonists of human NTR1, primary screen, imaging, U2OS cells, beta-arrestin-GFP, high content; 330,000 tested, 0.17% active; Neurotensin receptor type 1 (Homo sapiens), P30989; NTR1-U2OS beta-arrestin-GFP spot imaging, agonist mode; activation, % at 20 µM;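 active means activation at or above 40% of the spot to cytoplasm intensity ratio, with at least 20 cells analyzed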
APJ agonist – agonists of human apelin receptor APJ, primary screen, CHO-K1 cells, PathHunter beta-arrestin, luminescence; P35414; 0% DMSO wells, 100% apelin; activation, % at 20 µM; 330,000 tested, 0.11% active;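 active means activation more than six SD over the plate average, tested at 20 µM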
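assay system = CHO-K1 APJ beta-arrestin complementation cell line | input = cell density 1000 per well | dosing = compound 20 µM once, DMSO 1% | timing = compound 90 min 25 °C, reagent 1 h | measured by = luminescence from split beta-galactosidase complementation, Galacton Star/Emerald II substrate | read-out basis = APJ agonist activity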
APJ antagonist – antagonists of human apelin receptor APJ, primary screen, CHO-K1 cells, beta-arrestin complementation, luminescence; inhibition, % at 20 µM; P35414; 330,000 tested, 0.32% active;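 active means inhibition above about 40% at 20 µM, limit read from the data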;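 further: cells challenged with 10 nM apelin-13 agonist together with compound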
CXCR6 block – CXCR6 receptor inhibitors, primary screen, cell-based, beta-arrestin, luminescence, CHO-K1 PathHunter, 1536-well. AID 602244, 2012. C-X-C chemokine receptor type 6 (Homo sapiens), O00574. inhibition, % at 20 µM. 360,000 tested, 0.36% active; in the data active means inhibition above about 34%, passing the limit was not always enough;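 further: antagonist mode with CXCL16 agonist at 10 nM final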
CCR6 antag – CCR6 receptor antagonists, primary screen, cell-based, CHO-K1, luminescence, beta-arrestin, uHTS; AID 493098, 2011; inhibition, % at 20 µM; CHO-K1 CCR6 PathHunter beta-arrestin, CCL20-stimulated; C-C chemokine receptor type 6 (Homo sapiens), P51684; 340,000 tested, 0.49% active;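 active means compounds whose inhibition of the agonist-driven luminescence signal at 20 µM reaches about 50%, limit read from the data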;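 further: cells stimulated with CCL20 at 14 nM final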
APJ ag confirm – agonists of human apelin receptor APJ, confirmation, cell-based, single concentration, CHO-K1, beta-arrestin, luminescence. CHO-K1 APJ PathHunter beta-arrestin. shares compounds with APJ agonist. 310 tested, 10% active. activation, % at 20 µM;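 active means activation above 40%, taking the highest of four retests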
Of the large screens only hits and unclear results are named; the others gave an inactive call (follow-up assays come after a bar, where shown).

Cc1ccccc1-n1c(=O)n(Cc2ccccc2)c(=O)c2[nH]cnc21	none
NC(N)=N/N=C/c1ccccc1OC(F)F	none
COc1ccc(/C=N/N(C(C)=O)c2nc(-c3ccc(C)cc3)cs2)cc1	APJ agonist 50 | APJ ag confirm inactive
CC1=C/C(=N\OS(=O)(=O)c2ccccc2)C(C)=CC1=O	APJ agonist 109 | APJ ag confirm 86
CC(C)N1CCc2c(sc(NC(=O)c3nc4ccccc4s3)c2C(N)=O)C1	none
CCOC(=O)c1ccc(NC(=O)c2cccc(S(=O)(=O)N3CCOCC3)c2)cc1	APJ agonist 14 | APJ ag confirm inactive
Cc1ccc(/C=N/NC(=O)CSc2nnc(-c3ccccc3)n2-c2ccc(Cl)cc2)o1	APJ agonist 14 | APJ ag confirm 43
COc1ccc2[nH]c3c(=O)n(/N=C/[C@H]4C(C)C=C(C)CC4C)c(=O)[nH]c3c2c1 (some centres undefined)	APJ agonist 24 | APJ ag confirm inactive
Nc1ncnc(N2CCOCC2)n1	none (no result: NTR1 agonist, APJ agonist, APJ antagonist)
CC(=O)c1cccc(NC(=O)c2cccc(S(=O)(=O)N3CCOCC3)c2)c1	none
O=C(N/N=C(\c1ccccc1)c1cccnc1)c1ccc(O)cc1	none
CCN(CC)C(=O)c1ccc2sc([C@@H]3O[C@H](CO)[C@H](O)[C@H](O)[C@H]3O)nc2c1	none (no result: NTR1 agonist, APJ agonist, APJ antagonist, CCR6 antag)
Cc1nc2ccccc2c(=O)n1-c1cccc(NC(=O)c2cccs2)c1	none
CN(C)CCCN(C(=O)c1ccc([N+](=O)[O-])s1)c1nc2cc3c(cc2s1)OCCO3	APJ agonist 131 | APJ ag confirm inactive
COc1ccc(CNC(=O)c2cncc(Br)c2)cc1	none
COc1ccc(S(=O)(=O)N2CCC(C(=O)NCc3ccncc3)CC2)cc1C	none
Nc1nc(F)nc2c1ncn2[C@@H]1O[C@H](CO)[C@@H](O)[C@@H]1O	none
Clc1cccc(Cl)c1CSc1nnc(-c2ccncc2)s1	APJ agonist 70 | APJ ag confirm inactive
S=C(N/N=C/c1ccc(Br)cc1)N1CCCCC1	none
Cc1ccc(P(=O)(CSC(=N)N)c2ccc(C)cc2)cc1	none
COc1ccccc1-n1c(SC)nc(O)cc1=O	APJ agonist 66 | APJ ag confirm 88
CSc1ccc(C(=O)C2CCCN(C(=O)c3ccc4c(c3)no[n+]4[O-])C2)cc1 (centres undefined)	APJ agonist 18 | APJ ag confirm 44
COc1ccc(-c2cn[nH]c2-c2ccc(OCc3ccccc3)cc2O)cc1	none
CN(Cc1ccc(Cl)cc1)C(=O)COC(=O)CSc1ccc([N+](=O)[O-])cc1	none
CCOc1cccc(C(=O)Nc2ccc(NC(=O)c3cc4ccccc4o3)c(OC)c2)c1	APJ agonist 20 | APJ ag confirm inactive
CN(C)CCCN(C(=O)c1cc2cc([N+](=O)[O-])ccc2s1)c1nc2cc3c(cc2s1)OCCO3	APJ agonist 43 | APJ ag confirm inactive
N=c1c(C(=O)NC2CCCCC2)cc2c(=O)n3ccccc3nc2n1CCc1ccccc1	APJ agonist 20 | APJ ag confirm inactive
O=C(COC(=O)c1ccc2ncsc2c1)Nc1ccc(OC(F)(F)F)cc1	APJ agonist 18 | APJ ag confirm inactive
O=C(/C=C/c1ccc([N+](=O)[O-])cc1)N1CCN(Cc2ccccc2)CC1	none
Cc1ccccc1C(=O)O/N=C/c1c(N2CCOCC2)n(C)c2ccccc12	APJ agonist 15 | APJ ag confirm inactive
COc1cccc(NC(=O)Nc2nc(-c3ccc(OC)c(OC)c3)cs2)c1	APJ agonist 19 | APJ ag confirm inactive
CS(=O)(=O)c1cnc(-c2ccccc2)nc1Sc1ccc(F)cc1	APJ agonist 18 | APJ ag confirm inactive
CCOC(=O)COc1c(Cl)cc(/C=C2\N=C(C)OC2=O)cc1OC	none
COc1cc(-c2cc(=O)c3c(O)c(OC)c(OC)c(O)c3o2)ccc1O	APJ agonist 28 | APJ ag confirm inactive
CC(C)CC(NC(=O)C1CCCN1C(=O)OC(C)(C)C)C(=O)NCC(N)=O (centres undefined)	none (no result: NTR1 agonist, APJ agonist, APJ antagonist)
COc1ccc(NC2CCCN(C(=O)CCC(=O)c3ccc(F)cc3)C2)cc1 (centres undefined)	none
Cc1c2ccccc2c(C)c2c1ccc1ccccc12	APJ agonist 41 | APJ ag confirm inactive
Oc1ccc(/C=N/Nc2ccnc3cc(Cl)ccc23)cc1O	APJ agonist 15 | APJ ag confirm inactive
CCc1ccc(NC(=S)Nc2cccc3cnccc23)cc1	APJ agonist 15 | APJ ag confirm inactive
O=C(Nc1cccc(Cl)c1)Nc1nnc([C@H]2C[C@H](O)[C@@H](CO)O2)s1	none (no result: NTR1 agonist, APJ agonist, APJ antagonist, CCR6 antag)
CCCCOc1ccc(/C=C/C(=O)N(CC)CC(=O)Nc2ccc3c(c2)OCCO3)cc1OC	none
CCc1ccc2nc(N(CCCN(C)C)C(=O)c3ccc(S(=O)(=O)N4CCc5ccccc5C4)cc3)sc2c1	APJ agonist 60 | APJ ag confirm inactive
CCOc1ccc2[nH]c(=O)c(CN(Cc3ccco3)C(CC)c3nnnn3Cc3ccccc3)cc2c1 (centres undefined)	APJ agonist 76 | APJ ag confirm inactive
O=C(C1CCC(CNS(=O)(=O)c2cccs2)CC1)N1CCN(c2ccc(Cl)cc2)CC1 (centres undefined)	APJ agonist 26 | APJ ag confirm inactive
CCCCCCc1cc2cc(-c3nnc(-c4cc(OC)c(OC)c(OC)c4)o3)c(=O)oc2cc1O	APJ agonist 16 (no result: m5-HT2A agonist, CXCR6 block) | APJ ag confirm 54
COc1cc(S(=O)(=O)N2CCN(Cc3ccc4c(c3)OCO4)CC2)ccc1NC(C)=O	APJ agonist 16 (no result: CCR6 antag) | APJ ag confirm inactive
CCOC(=O)c1cnc(Nc2nc3ccccc3o2)nc1CSc1ncccn1	none (no result: m5-HT2A agonist, CXCR6 block)
Cc1ccc(C(=O)OCC(=O)N(CC(C)C)c2c(N)n(Cc3ccccc3)c(=O)[nH]c2=O)s1	none
CCCCc1ccc(NC(=O)COc2ccc(C(=O)Nc3ccccc3OCC)cc2)cc1	APJ agonist 36 | APJ ag confirm inactive
Cc1c(O)ccc(-c2n[nH]c(C(=O)O)c2-c2nc3ccccc3s2)c1O	none
CCCC(=O)N1CCN(c2ccc(NC(=O)c3cc4ccccc4o3)cc2Cl)CC1	NTR1 agonist 45, APJ agonist 30 | APJ ag confirm inactive
CCCCCCc1cc2cc(-c3nnc(-c4ccccc4O)o3)c(=O)oc2cc1O	APJ agonist 25 | APJ ag confirm 52
CCOC(=O)c1sc2nc(SCC(=O)N(CC)CC)n(CCCN3CCCC3=O)c(=O)c2c1C	none
O=S(=O)(NCC(c1ccco1)N1CCc2ccccc2C1)c1ccc(F)cc1 (centres undefined)	none
